ROMK primary: modulators of human ROMK potassium channel; P48048; Tet-inducible ROMK, thallium flux fluorescence; actives lie on both sides; B-score at 10 µM; actives 2% (n = 130,000); AID 1918;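 active = signal ratio slope over the read window, or its plate-corrected B-score, at least 3 SD from the plate mean, either direction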;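 note: B-score of the F/F0 ratio slope over 7 to 12 s after thallium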
Target sequence (P48048 whole entry, looked up): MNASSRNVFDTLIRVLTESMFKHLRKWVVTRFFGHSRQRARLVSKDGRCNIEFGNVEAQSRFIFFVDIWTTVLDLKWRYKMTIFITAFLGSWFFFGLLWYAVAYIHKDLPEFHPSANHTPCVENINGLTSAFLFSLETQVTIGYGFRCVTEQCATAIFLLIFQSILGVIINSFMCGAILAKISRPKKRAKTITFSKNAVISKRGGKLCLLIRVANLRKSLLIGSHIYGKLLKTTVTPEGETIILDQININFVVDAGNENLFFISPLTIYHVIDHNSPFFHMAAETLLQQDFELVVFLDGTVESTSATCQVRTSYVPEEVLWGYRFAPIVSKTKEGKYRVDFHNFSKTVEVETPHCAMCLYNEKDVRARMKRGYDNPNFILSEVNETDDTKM
Calb biofilm kill: mixture kills Candida albicans biofilm cells; C. albicans biofilm persisters + clotrimazole, fluorescence viability; primary screen in compound mixtures of four per well; inhibition, % at 7.6 µM; actives 0.02% (n = 120,000); AID 1242;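 active = inhibition above 30.3% in the primary screen of four-compound pools, then above 30% when the compound was retested; inconclusive = passed the primary limit but could not be retested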;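 note: compounds exposed to preformed 24 h biofilms for 48 h; 0% = untreated biofilm control and 100% = clotrimazole plus chlorhexidine kill blank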
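Test system: C. albicans CAF4-2 wild-type biofilms; buffer or medium: RPMI/MOPS medium, pH 7.0; schedule: 24 h biofilm formation, then 48 h compound exposure, 37 °C; detection: Alamar Blue fluorescence; measure: percent inhibition of biofilm viability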
ROMK hit retest: confirmation of human ROMK potassium channel modulators. ROMK thallium flux, fluorescence ratio; active compounds read low. normalized thallium flux (F/F0 slope) at 10 µM. actives 54% (n = 3,000). shares compounds with ROMK primary;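 active = Flux at 10 µM at least 3 SD below or above vehicle control mean in one or both replicates; inconclusive = no clear call, values can overlap the other calls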
* marks the source's active call; other numbers are inactive results; ? = inconclusive; / = no result given. Only a selection was taken, and hits are over-represented in it overall.

SMILES | ROMK primary | Calb biofilm kill | ROMK hit retest
O/N=C\c1ccccc1Oc1ccc(F)cc1 | 1.03 | 11.1 | /
CC(C)NC(=O)CCS(=O)(=O)c1cccc2nonc12 | 0.188 | / | /
O=C(C[n+]1cccc(CNC(=O)c2ccc(OC(F)F)cc2)c1)Nc1ccc(F)cc1 | -1.44 | -17.3 | /
O=C(CNCc1ccccn1)N1CCc2ccccc2C1 | / | 4.5 | /
CC(CSc1nc2ccccc2s1)Cn1c(N2CCCC2)nc2c1c(=O)[nH]c(=O)n2C (configuration not stated) | -3.07* | / | 0.0599*
Cc1cc(C)cc(N(CCC(=O)Nc2nnc(C)s2)S(=O)(=O)c2ccc(Cl)cc2)c1 | / | 19.1 | /
CCN1Cc2c(/C=C/c3ccccc3)nc3ccc(OC)cc3c2N(c2cccc(Cl)c2)C1 | / | 14.1 | /
CN1CCN(Cn2cc(/C=C/C(=O)c3ccccc3)c3ccccc32)CC1 | 0.362 | / | /
COc1ccc(NC(=O)c2ccc(S(=O)(=O)N3CCOCC3)o2)cc1 | / | 16.5 | /
O=C(CNc1cc(S(=O)(=O)N2CCCC2)ccc1OCC(F)(F)F)Nc1ccc(SC(F)F)cc1 | -2.17 | 21.4 | /
CC(=O)N1C(=O)/C(=C2\SC(=S)N(NS(=O)(=O)c3ccc(C)cc3)C2=O)c2ccccc21 | 0.00495 | 7.0 | /
CCOC(=O)C(NC(C)=O)(NC(C)C)C(F)(F)F (configuration not stated) | / | 22.7 | /
COc1ccc(NS(=O)(=O)c2ccc(NC(=O)c3ccc(CN4CCOCC4)cc3)cc2)cc1 | -0.675 | 1.7 | /
O=C(Nc1ccc2ccccc2c1)N1CCN(c2ncccc2C(F)(F)F)CC1 | -3.93* | / | 0.0617*
Cc1ccc(N2NC(=O)/C(=C\c3cc4c(cc3[N+](=O)[O-])OCO4)C2=O)cc1C | -4.93* | 8.9 | 0.0481*
Clc1cncc(Cl)c1N/N=C/c1ccncc1 | 4.1* | 9.4 | 0.117*
O=C(NC(=O)c1cnccc1C(F)(F)F)Nc1ccccc1 | / | 9.4 | /
O=C(COC(=O)c1cnc(Cl)c(Cl)c1)Nc1ccc(S(=O)(=O)N2CCCC2)cc1 | -0.321 | 17.7 | /
Oc1cc(Br)ccc1C=Nc1ccc(N2CCCCC2)cc1 | / | 13.6 | 0.0459*
CNC(=O)c1c(NC(=O)c2cccc(N3C(=O)CCC3=O)c2)sc2c1CCCC2 | / | 20.1 | /
CCn1c(=O)n(CC)c2cc(S(=O)(=O)N3CCc4ccccc43)ccc21 | / | / | ?
CC1CCN(c2nc3c(c(=O)[nH]c(=O)n3C)n2CC(C)CSc2nnnn2-c2ccccc2)CC1 (configuration not stated) | -1.72 | 13.3 | /
O=C(COC(=O)C1CCN(S(=O)(=O)c2ccccc2C(F)(F)F)CC1)NCc1ccc(F)cc1 | 0.0761 | 7.0 | /
COCCCNC(=O)c1cccn2c(=O)c3cc4ccccc4cc3nc12 | / | / | 0.0539*
CC/C(=N/Nc1cccc(C)c1)c1cnnc(SC)n1 | -4.11* | 20.7 | ?
SMILES | ROMK primary | Calb biofilm kill | ROMK hit retest
COc1cc(C2CC(=O)c3c([nH]c(C(=O)OCCOC(C)C)c3C)C2)cc(OC)c1OC (configuration not stated) | / | / | 0.0633*
Cc1cccc(OCC(=O)Nc2ccccc2C(=O)N2CCOCC2)c1 | 3.09* | 27.5 | ?
COc1ccccc1/C=C(/C(=O)OCC(=O)Nc1cc(C)ccc1C)c1ccccc1 | -0.743 | 18.9 | /
Cc1nnc(N(C)C(=O)c2ccc3c(c2)OCO3)s1 | -0.71 | 29.0 | /
COc1cc(NC(C)=O)c2ncccc2c1NC(C)=O | / | 20.4 | /
COc1ccccc1-c1nc2ccccc2nc1-c1ccccc1OC | -0.678 | 12.5 | /
COc1ccc2nc(SCC(=O)N3CCN(c4ccccc4F)CC3)c(C#N)cc2c1 | -0.306 | / | /
O=[N+]([O-])c1cc2c(cc1/C=N/NS(=O)(=O)c1ccc(Br)cc1)OCO2 | -0.023 | 11.6 | /
COc1cc(/C=C/C(=O)NC(C)CCc2ccccc2)cc(OC)c1OC (configuration not stated) | 0.606 | 19.5 | /
NC(=O)c1sc(-c2ccsc2)cc1NS(=O)(=O)c1ccc(C(F)(F)F)cc1 | 0.205 | 9.1 | /
O=c1c(Br)c(N2CCCCC2)cnn1-c1ccccc1 | -1.11 | 2.8 | /
CCC(=O)Nc1nc2n(n1)C(c1ccc(OC)cc1)C=C(c1ccccc1)N2 (configuration not stated) | -2.35 | / | /
O=C(O)COc1ccc(/C=N/NC(=O)c2ccc(-c3csc(Nc4ccc(Cl)cc4)n3)cc2)cc1 | / | 20.6 | /
COc1ccc(OC)c(NC(=O)Nc2cc(C(=O)O)ccc2C)c1 | 0.493 | 6.4 | /
C(#CC12CC3CC(CC(C3)C1)C2)CN1CCOCC1 | -0.573 | 8.8 | /
CCOC(=O)c1ccc2[nH]c3c(c2c1)CCCCC3=O | / | / | 0.0764
N=c1oc2ccc3ccccc3c2cc1-c1nc(-c2ccccc2)cs1 | / | 4.0 | 0.0485*
Cn1cnnc1SCc1ccc(C(=O)N=Nc2c(O)n(Cc3ccc(Cl)cc3)c3ccccc23)cc1 | -2.19* | 1.9 | 0.0648*
COCCN(CCOC)c1ncnc2c1cnn2-c1ccccc1 | / | 6.9 | /
COc1ccc(N(CC(=O)Nc2cc(C)ccc2C)S(=O)(=O)c2ccccc2[N+](=O)[O-])c(OC)c1 | -0.171 | 10.0 | /
CC(CCc1ccccc1)NC(=O)/C=C/c1ccc(F)cc1 (configuration not stated) | 2.1* | 7.9 | 0.0751
C=CCNC(=O)c1scc2c1CCCC2 | -0.391 | / | /
Cn1c(=O)[nH]c(=O)c2c1nc(Br)n2CCCc1ccccc1 | -2.34 | / | /
COCCNC(=O)/C(C#N)=C/c1ccc(OCc2ccccc2)cc1 | / | 11.0 | /
COc1cc(C2C3=C(Nc4ncnn42)c2ccccc2CC3)cc(OC)c1OC (configuration not stated) | 3.91* | / | 0.0869
SMILES | ROMK primary | Calb biofilm kill | ROMK hit retest
CC1=C(C(=O)N2CCN(c3cc(C)ccc3C)CC2)C2(CCC(C)CC2)OC1=O (configuration not stated) | 0.257 | 5.1 | /
Cc1c(CCOC(=O)C23CC4(C)CC(C)(CC(C)(C4)C2)C3)sc[n+]1CC(=O)c1ccccc1 | -1.48 | 10.3 | /
C/C=C\C(=O)Nc1cccc(C2=NOC3(C2)C[C@H](C(N)=O)N(C(=O)Cc2ccc([N+](=O)[O-])cc2)C3)c1 (some centres not stated) | / | 20.1 | /
O=C(CN1CCCC1)Nc1c2c(nc3ccccc13)N(Cc1ccccc1)CC2 | -3.11* | / | 0.061*
COc1cc(NC(=O)COc2ccc(-n3cnnn3)cc2)c(OC)cc1Cl | / | / | 0.0872
Cc1cc(C)c2nc(Nc3nc(-c4ccccc4)cc(=O)[nH]3)nc(C)c2c1 | / | 29.9 | /
CC(C)C1OC(c2cccc(NC(=O)c3cccs3)c2)OCC1(C)C (configuration not stated) | -0.62 | -0.1 | /
CC(C)CCNC(=O)C(c1ccc(O)cc1)N(C(=O)C1COc2ccccc2O1)c1cccc(O)c1 (configuration not stated) | -2.68* | 22.8 | 0.055*
COc1ccc(C(=O)CSc2nnc(CNc3nc(-c4ccccc4)cs3)n2C)cc1 | -1.69 | / | /
CCC(c1nnnn1Cc1ccc2c(c1)OCO2)N1CCN(CC)CC1 (configuration not stated) | -0.00428 | 8.7 | /
CSc1ccc(/C=C(\NC(=O)c2ccccc2)C(=O)NN)cc1 | / | 22.7 | 0.0744
O=C(Cc1ccc(-n2cccc2)cc1)NCc1ccccc1Cl | 0.992 | 11.7 | /
Clc1ccc(CSc2nnc(-c3cccnc3)n2Cc2ccco2)c(Cl)c1 | -2.4* | / | ?
O=C(O)Cc1cn(-c2ccccc2)nc1-c1ccccc1 | 0.423 | 12.5 | /
COCCCNCC1C(Oc2ccc(Cl)cc2)C(=O)N1c1ccccc1C (configuration not stated) | -1.26 | 16.4 | /
Cc1cc(C)c2cc(CN(Cc3ccco3)C(=S)NCC3CCCO3)c(=O)[nH]c2c1 (configuration not stated) | 0.344 | 27.5 | /
COC(=O)c1ccccc1NC(=O)/C=N/O | 0.0351 | / | /
COc1cc(NC(=O)CN2CCN(c3ccccc3O)CC2)c(C)cc1[N+](=O)[O-] | -4.41* | 6.8 | 0.0491*
C=CCNC(=S)/N=c1/ccccn1CC | 1.69 | 10.7 | /
O=[N+]([O-])c1ccc(OCC(O)CNC2CCCC2)cc1 (configuration not stated) | / | 19.9 | /
CCC(=O)Oc1ccc2c(C)cc(=O)oc2c1C | -0.0268 | / | /
O=[N+]([O-])c1ccc(C2Oc3ccccc3C3CC(c4ccccc4)=NN32)s1 (configuration not stated) | -0.407 | 15.9 | /
Oc1c(Br)cc(Br)cc1C=Nc1ccc2c(c1)OCCO2 | 1.89 | 18.5 | /

Screening data: PubChem, several laboratories
